# Rows were chosen to be rich in hits. Some 2.6% of all compounds tested hit in one or more screens of this group.
# HTRA1 inh – HTRA1 serine protease inhibitors, primary screen, biochemical, fluorescence polarization, HTS | Q92743 | 340,000 compounds, 0.5% hits | inhibition, % at 5.96 µM | AID 504803, 2011 | recombinant HTRA1, FP-rhodamine activity-based probe; in the data active = inhibition above about 36%;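 also: 0% = enzyme with DMSO and 100% = wells lacking enzyme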
# SIAE primary – human SIAE inhibitors, primary screen, biochemical, fluorescence polarization, FP-Rh probe, 1536-well HTS; SIAE FP-Rh probe binding; inhibition, % at 9.66 µM; 370,000 compounds, 0.69% hits; AID 1053197, 2014;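 active = inhibition above a cutoff: mean of compounds within the control limits plus 3 SD of those, cut at about 17% in these data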;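 also: 0% = plate median of compound wells and 100% = probe without SIAE protein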
# PRMT1 FP inh – PRMT1 methyltransferase inhibitors, primary screen, biochemical, fluorescence polarization; Protein arginine N-methyltransferase 1 (Homo sapiens), Q99873; recombinant PRMT1, activity-based probe fluorescence polarization; inhibition, % at 2.79 µM; 370,000 compounds, 1.3% hits; AID 652257, 2013;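 active = inhibition above about 21% made by adding two undisclosed values, limit read from the data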
# Target sequence (Q99873 whole entry, looked up): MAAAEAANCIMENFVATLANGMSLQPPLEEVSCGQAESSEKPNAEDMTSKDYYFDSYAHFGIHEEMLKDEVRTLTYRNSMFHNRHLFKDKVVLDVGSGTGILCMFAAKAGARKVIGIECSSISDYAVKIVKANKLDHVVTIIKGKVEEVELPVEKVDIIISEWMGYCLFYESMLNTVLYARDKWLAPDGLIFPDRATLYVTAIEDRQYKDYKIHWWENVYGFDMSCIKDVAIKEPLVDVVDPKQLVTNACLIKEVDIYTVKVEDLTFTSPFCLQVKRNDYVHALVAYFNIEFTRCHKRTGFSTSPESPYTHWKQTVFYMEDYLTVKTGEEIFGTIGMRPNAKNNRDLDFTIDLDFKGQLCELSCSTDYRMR
# mABHD4 FP – ABHD4 inhibitors, primary screen, biochemical, fluorescence polarization, mouse; (Lyso)-N-acylphosphatidylethanolamine lipase (Mus musculus), Q8VD66; inhibition, % at 8.92 µM; purified mABHD4, FP-Rh probe fluorescence polarization; 370,000 compounds, 0.54% hits; AID 720543, 2013;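 active = inhibition exceeding the mean over every tested compound plus 3 SD, cut at about 30% in these data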;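 also: 0% = plate median of compound wells and 100% = S159A mutant with DMSO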
#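 Material: mouse ABHD4 enzyme, wild type; Benchmarks: S159A mutant high control, sample median low control; Buffer or medium: HEPES pH 7.0, NaCl, Pluronic buffer; Signal: fluorescence polarization; Read-out: percent inhibition of probe binding, normalized to plate controls; Timing: pre-incubation 45 min, probe exposure 60 min, at 25 °C; Dosing: 8.92 µM, single dose.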
# TCR-CD3 inh – inhibitors of human TCR-CD3 interaction, primary screen, biochemical, fluorescence, TAMRA-labeled TCR probe | T-cell receptor (TCR) | inhibition, % at 9.4 µM | 360,000 compounds, 0.37% hits | AID 651800, 2012; in the data active = inhibition above about 19%;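 also: recombinant mutant TCR 2C K166C tagged with TAMRA read by polarization; 0% = receptor in buffer alone and 100% = receptor with positive control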
# HTRA1 inh conf – HTRA1 protease inhibitors, retest, confirmation, biochemical, fluorescence polarization | shares compounds with HTRA1 inh | recombinant HTRA1, FP-rhodamine activity-based probe | inhibition, % at 5.96 µM | 1,600 compounds, 66% hits | AID 540248, 2011;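 active = mean inhibition over three repeats above a set limit taken from the earlier primary screen, cut at about 37% in these data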;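 also: 0% = HTRA1 with DMSO and 100% = wells lacking HTRA1; inhibitors block probe binding so polarization drops and inhibition rises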
# An asterisk follows results filed as active; nt = no result given; + = active, no number.
SMILES,HTRA1 inh,SIAE primary,PRMT1 FP inh,mABHD4 FP,TCR-CD3 inh,HTRA1 inh conf
Cc1[nH]n(-c2ccccc2)c(=O)c1C=Nc1ccc(S(=O)(=O)N=C(N)N)cc1,-1,-3,3,9,-3,nt
Cc1ccc(S(=O)(=O)N2[C@@H](c3ccccc3F)C(C(=O)O)=CC[C@H]2c2ccc(Cl)c(Cl)c2)cc1,-45,-6,-1,26,1,nt
CCCNC(=O)c1ccc(Cn2cc(-c3ccc(OC)cc3)nc2C(C)N)cc1 (stereo unspecified),1,4,1,2,-4,nt
CCOC(=O)N(C)C[C@H]1OCc2cn(nn2)CCCC(=O)N([C@@H](C)CO)C[C@@H]1C,nt,0,0,2,5,nt
CCNc1ccc(Br)cc(C(=O)/C=C/c2ccc(Cl)cc2)c1=O,63*,nt,nt,nt,nt,36
COc1ccccc1/C=C1\SC(=S)N(CCC(=O)NNC(=O)c2ccccc2O)C1=O,39*,nt,nt,nt,nt,68*
Cc1ccc(O)c(NC(=O)c2cc(-c3cccs3)on2)c1,-11,-8,0,-3,13,nt
N/C(Cc1ccc(Cl)c(Cl)c1)=N\OC(=O)c1ccc(Br)o1,+,-5,2,-3,-4,-5
CCC1=NN(C(=O)c2cccc(Br)c2)C(O)(c2ccc(Br)cc2)C1 (stereo unspecified),75*,1,1,-6,2,68*
COc1ccc(C(=O)COC(=O)c2ccccc2O)c(OC)c1,-18,-8,0,0,-5,nt
COc1ccc(C(C)=O)cc1COC(=O)c1ccc2c(c1)OCCO2,-24,-3,4,1,-3,nt
Cn1ccnc1C(O)c1ccccc1 (stereo unspecified),-4,-8,3,3,-3,nt
CCN(CC)S(=O)(=O)c1cccc(NC(=O)CN2C(=O)NC3(CCC(C)CC3)C2=O)c1 (stereo unspecified),0,-4,0,4,-3,nt
O=C(NNc1nc2ccc(Cl)cc2s1)c1cc(-c2cccs2)nc2ccccc12,42*,-2,-4,-6,-4,56*
CC(=O)c1ccc(N2Cc3ccccc3C2=NC(=O)c2cccs2)cc1,5,-6,-2,0,7,nt
CC(C)(C)c1csc(N/N=C/c2ccc(O)cc2)n1,25,15,2,11,7,nt
Cc1cc2ccccc2n1CCNC(=O)COc1ccccc1,49*,-1,-1,11,6,3
COc1ccc(-c2cc(NC(=O)Cc3c(C)[nH]c4ccccc34)ccc2Nc2cccnc2)cc1F,nt,17,-1,9,-5,nt
CCCn1c(Nc2nc3ccccc3n2C)nc2ccccc21,39*,5,-4,28,-6,47*
CCn1nc(NC(=O)Cc2ccc(OC)cc2)c2cc3cc(C)ccc3nc21,0,4,4,4,-4,nt
COc1cc(CNc2ccc(N3CCCC3)cc2)cc(Cl)c1OC,41*,12,4,22,3,28
O=c1cc2oc3cc(O)c(O)cc3c(-c3ccccc3O)c-2cc1O,60*,nt,nt,nt,nt,127*
CCOc1ccc(CNc2ccc(N3CCCC3)cc2)cc1,58*,nt,nt,nt,nt,9
CCOC(=O)C1=C(C)N=c2sc(=Cc3cc(Cl)c(OCC(=O)O)c(Cl)c3)c(=O)n2C1c1cccc(OC)c1 (stereo unspecified),nt,-31,13,-7,-2,nt
CCOc1ccc2c(c1)-c1c(ssc1=S)C(C)(C)N2,46*,nt,nt,nt,nt,61*
SMILES,HTRA1 inh,SIAE primary,PRMT1 FP inh,mABHD4 FP,TCR-CD3 inh,HTRA1 inh conf
CCC(C(=O)NCCCc1ccccc1)c1ccccc1 (stereo unspecified),-4,-5,-6,-6,-2,nt
CCOC(=O)C1CSCCS(=O)(=O)N1Cc1ccc(F)cc1F (stereo unspecified),nt,-3,6,4,-1,nt
O=C(CN1CCN(S(=O)(=O)c2ccc(Br)cc2)CC1)c1ccc(O)c(O)c1,37*,8,2,18,9,39*
O=C1c2cccc3cccc(c23)C(=O)N1c1ccc(O)cc1,-1,0,-4,-8,10,nt
CCC(=O)NC(c1cc(Cl)c2cccnc2c1O)C(C)C (stereo unspecified),53*,3,-3,11,3,58*
Cc1cc2cc(CNC(=S)NC3CCCCC3)ccc2n1C,40*,0,0,6,-9,-6
COc1ccc(NC(=O)CSc2nnc(-c3ccco3)c(-c3ccco3)n2)cc1OC,-4,12,8,16,5,nt
Cc1nnc(-c2ccccc2)c(=O)n1/N=C/c1c(O)ccc2ccccc12,37*,15,-5,9,5,35
S=C(Nc1ccccc1)OCCN1CCCC12CCC(c1ccccc1)CC2 (stereo unspecified),nt,-6,19,2,nt,nt
CC(C)(C)C1=CC(CC(N)=O)(C(C)(C)C)OC1=O (stereo unspecified),nt,1,-3,-3,-6,nt
COc1ccc(OC)c(-c2c3cc(O)c(=O)cc-3oc3cc(O)c(O)cc23)c1,85*,nt,nt,nt,nt,90*
COc1cc(/C=N/n2c(=S)[nH]nc(C)c2=O)cc([N+](=O)[O-])c1O,nt,-3,0,5,0,nt
Cc1cc(C)nc(SCSc2nc(C)cc(C)n2)n1,-1,-1,-1,-7,-6,nt
Cc1cc(SCC(=O)N/N=C/c2ccc(O)c(O)c2O)c(C)cc1Br,62*,35*,35*,50*,11,67*
COc1ccc(/C=N\NC(=O)c2cc(O)c(O)c(O)c2)cc1COc1ccc(C(=O)OCC(C)C)cc1,58*,17,7,7,13,55*
Cc1ccc(S(=O)(=O)Nc2ccc3oc(=O)sc3c2)c(C)c1,37*,-14,59*,-20,-1,1
CC1CCc2sc(C(=O)NN=C3CCCC3)cc2C1 (stereo unspecified),-37,3,-2,2,4,nt
COc1cc(CC(=O)N2CCc3ccccc32)cc(OC)c1OC,8,-1,2,6,-1,nt
Cc1cc(C(=O)N/N=C/c2cccc([N+](=O)[O-])c2)c2ccccc2n1,-3,3,1,4,-5,nt

# Bioassay records as filed in PubChem.
